{"source": "PubChem BioAssay AID688", "about": "(PCMD, 2007)", "note": "In all, about 27,000 compounds went through this assay and about 250 (0.93%) were called active.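 How the source made its calls: active means mutant luminescence inhibited past about 50% while wild type luminescence and mutant growth stay under set limits (limit read from the data); inconclusive means mutant versus wild type luminescence inhibition gap past a set limit; inactive means the rest.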 The sample as a whole holds a higher share of actives than the screen did."}
{"experiment": "GCN4-lacZ reporter reduction in eIF2B-epsilon mutant yeast, primary screen, S. cerevisiae, eIF2B-epsilon R284H, Beta-Glo luminescence (AID 688)", "details": "growth inhibition: measured here: mutant yeast growth, toxicity, concentration not given here; inhibition: stronger effect = higher value, screened at 25 µM (by protocol)", "procedure,_shortened": "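Times: 16 h growth with compound at 30 °C, 90 min Beta-Glo step; Assay system: yeast eIF2B-epsilon R284H mutant carrying GCN4–beta-galactosidase fusion; Measure: % inhibition of reporter signal and growth versus controls; Dosing: one concentration, 25 µM, 0.25% DMSO; Buffer or medium: YPD yeast growth medium; Measured by: Beta-Glo luminescence plus absorbance at 595 nm.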", "units": {"growth inhibition": "%"}}
{"smiles": "Cc1cc(C)n(C(=O)CCNC(=O)c2ccccc2Cl)n1", "inhibition": "-0.54% (inactive)"}
{"smiles": "CC(C)(C)n1nnnc1C(c1ccc(Cl)cc1)N1CCSCC1", "note": "(stereo unspecified)", "growth inhibition": -17.4, "inhibition": "13.7% (inactive)"}
{"smiles": "O=C(Nc1cccnc1)c1noc2c1CCCCC2", "growth inhibition": 3.45, "inhibition": "69% (active)"}
{"smiles": "COc1ccc(C2N=C(N)N=C(N)N2c2ccccc2)cc1OC", "note": "(stereo unspecified)", "growth inhibition": -25, "inhibition": "-6.05% (inactive)"}
{"smiles": "O=C(CSc1nnnn1-c1ccccc1)NCc1ccco1", "inhibition": "-70.2% (inactive)"}
{"smiles": "CC(=O)Nc1ccc(NC(=O)CSCc2cnn(-c3ccccc3)c2-n2cccc2)cc1", "growth inhibition": -16.7, "inhibition": "13.1% (inactive)"}
{"smiles": "C=CCNC(=O)c1cc2nc(C3CC3)cc(C(F)F)n2n1", "inhibition": "12.7% (inactive)"}
{"smiles": "COc1ccc(-c2cc(C(=O)NCc3ccco3)no2)cc1OC", "growth inhibition": 2.7, "inhibition": "19.9% (inactive)"}
{"smiles": "O=c1[nH][nH]c(C(F)(F)F)c1C=NCc1ccccc1Cl", "growth inhibition": 12.5, "inhibition": "12% (inactive)"}
{"smiles": "C[C@H](NC(=O)OC(C)(C)C)c1nnc(SCC(N)=O)o1", "growth inhibition": 7.41, "inhibition": "12.5% (inactive)"}
{"smiles": "CCCNC(=O)NCc1ccc(N2CCCC2=O)cc1", "growth inhibition": 12.5, "inhibition": "10.8% (inactive)"}
{"smiles": "O=C(Nc1nncs1)c1cccc(S(=O)(=O)N2CCCCC2)c1", "growth inhibition": -27.3, "inhibition": "-2.85% (inactive)"}
{"smiles": "O=c1/c(=C/c2ccc(CNS(=O)(=O)c3ccccc3)o2)sc2n1CCN=2", "growth inhibition": -8.62, "inhibition": "62.4% (active)"}
{"smiles": "Cc1cc(-n2nc(C)cc2C)n2nc(C)c(-c3ccccc3)c2n1", "growth inhibition": -28.6, "inhibition": "-42.8% (inactive)"}
{"smiles": "Cc1ccc(S(=O)(=O)NCC(C)NS(C)(=O)=O)cc1", "note": "(stereo unspecified)", "growth inhibition": 1.47, "inhibition": "-24.4% (inactive)"}
{"smiles": "O=C(Nc1ccc(Br)cc1)c1cccc(NC(=O)C2C3CC4OC(=O)C2C4C3)c1", "note": "(stereo unspecified)", "growth inhibition": 3.13, "inhibition": "27.9% (inactive)"}
{"smiles": "CCCc1nc(-c2ccccc2O)n(-c2ccccc2)n1", "growth inhibition": 25.8, "inhibition": "52.9% (active)"}
{"smiles": "COc1ccc(C(C#N)N2N=C(C)CC2(C)C)cc1", "note": "(stereo unspecified)", "growth inhibition": 4.76, "inhibition": "-5.47% (inactive)"}
{"smiles": "CCNc1nc(N)nc(Oc2ccc(OCC)nn2)n1", "growth inhibition": -12.5, "inhibition": "31.6% (inactive)"}
{"smiles": "COCCNS(=O)(=O)c1cc(Br)ccc1OC", "growth inhibition": 9.09, "inhibition": "18.4% (inactive)"}
{"smiles": "CCN(CC(=O)Nc1ccccc1OC)C(=O)Cn1cnc2ccccc2c1=O", "growth inhibition": -14.3, "inhibition": "6.69% (inactive)"}
{"smiles": "Cc1ccc2c(CSc3nncs3)cc(=O)oc2c1", "growth inhibition": -14.7, "inhibition": "-21.6% (inactive)"}
{"smiles": "CC(C)(C)c1ccc(C(=O)NCC(=O)OCN2C(=O)c3ccccc3C2=O)cc1", "growth inhibition": -3.45, "inhibition": "13.3% (inactive)"}
{"smiles": "COc1ccc(CNC(=O)CCn2cccc2)cc1", "growth inhibition": 33.3, "inhibition": "18.8% (inactive)"}
{"smiles": "O=C(Cc1ccccc1)Nc1c(C(=O)N2CCCCCC2)cnn1-c1ccccc1", "growth inhibition": 8.33, "inhibition": "-14.8% (inactive)"}
{"smiles": "CCOC(=O)C1=C(C)NC2=C(C(=O)CC(C)(C)C2)C1c1ccsc1", "note": "(stereo unspecified)", "growth inhibition": -7.5, "inhibition": "9.79% (inactive)"}
{"smiles": "CCCCCCNCCn1cnc2c(N)ncnc21", "inhibition": "37.2% (inactive)"}
{"smiles": "COc1ccc(Nc2nc(=O)[nH]nc2C)cc1", "growth inhibition": 20.6, "inhibition": "25.8% (inactive)"}
{"smiles": "O=C(c1cc2sccc2n1Cc1ccc(F)cc1)N1CCc2ccccc21", "growth inhibition": 13.5, "inhibition": "26.8% (inactive)"}
{"smiles": "CC(=O)NC1(c2cccc(F)c2)CCN(CC(=O)NC(C)C)CC1", "growth inhibition": 4.55, "inhibition": "8.86% (inactive)"}
{"smiles": "CC(C)(C)NC(=O)c1cc(NC(=O)c2ccco2)cc(NC(=O)c2ccco2)c1", "inhibition": "11.3% (inactive)"}
{"smiles": "O=C(O)CSCC(=O)Nc1cccc(C(F)(F)F)c1", "growth inhibition": 12.1, "inhibition": "21.9% (inactive)"}
{"smiles": "Cc1cc(NC(=O)CCC2COc3ccccc3O2)no1", "note": "(stereo unspecified)", "inhibition": "-23.3% (inactive)"}
{"smiles": "CC1(C)CC(=O)C=C(NCCN2CCNCC2)C1", "growth inhibition": 9.46, "inhibition": "32.9% (inactive)"}
{"smiles": "Cc1ccc(C(=O)Nc2ccccc2C(=O)NC2CCCCC2)cc1S(=O)(=O)N1CCOCC1", "growth inhibition": -23.3, "inhibition": "29% (inactive)"}
{"smiles": "COCc1nnc(NC(=O)CS(=O)(=O)Cc2ccccc2)s1", "growth inhibition": -13.8, "inhibition": "8.87% (inactive)"}
{"smiles": "CN(Cc1nc2ccccc2c(=O)[nH]1)Cc1cc(=O)oc2ccc3ccccc3c12", "growth inhibition": 9.38, "inhibition": "16.8% (inactive)"}
{"smiles": "COC(=O)c1cccc(N(C(=O)c2ccco2)C(C(=O)NC2CCCC2)c2ccco2)c1", "note": "(stereo unspecified)", "inhibition": "-17.9% (inactive)"}
{"smiles": "Cc1cc2nnc(SCC(=O)N3CCN(c4ccccc4)CC3)n2c(N)n1", "growth inhibition": -13.6, "inhibition": "24.8% (inactive)"}
{"smiles": "CCOC(=O)c1sc(C)c2c1NC(C)(c1cccc3ccccc13)NC2=O", "note": "(stereo unspecified)", "growth inhibition": 2.7, "inhibition": "-8.97% (inactive)"}
{"smiles": "O=C(c1cccc2ccccc12)N1CCN(c2ccccc2F)CC1", "growth inhibition": 10.7, "inhibition": "8.17% (inactive)"}
{"smiles": "Nn1c(Cc2cccc3ccccc23)nnc1SCC(=O)N1CC(=O)Nc2ccccc21", "growth inhibition": 7.35, "inhibition": "9.26% (inactive)"}
{"smiles": "CCC(=O)c1ccc(OCC(O)CN2CC(C)OC(C)C2)cc1", "note": "(stereo unspecified)", "growth inhibition": 4.55, "inhibition": "-8.08% (inactive)"}
{"smiles": "COc1ccc(OC)c(NC(=O)CN2CCN(C(=O)c3ccco3)CC2)c1", "growth inhibition": 18.5, "inhibition": "17.4% (inactive)"}
